Measured values: ChEMBL document CHEMBL1121810, “Antihypertensive activity of 6-arylpyrido[2,3-d]pyrimidin-7-amine derivatives” (1981)

Assays:
Format in all cases: functional
Settings in all cases: route oral
Rattus norvegicus [1] = assay: Effect on heart rate of spontaneously hypertensive rats, 24 hr after peroral administration at 50 mg/kg
Outline: (§1)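 Heart rate was derived from the pulsatile arterial pressure signal in conscious catheterized male SHR (22-24 weeks, 250-350 g), with continuous monitoring sampled 3 min per 30 min. Drug was given by gavage as a 4% gum acacia suspension at 2 mL/kg, dose as free base, to groups of 3-4 rats with mean pressure >150 mmHg. Individual 30-min means were compared with pretreatment values.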

Rattus norvegicus [2] = assay: Effect on heart rate of spontaneously hypertensive rats, 2 hr after peroral administration at 50 mg/kg; outline: as §1
Rattus norvegicus [3] = assay: Effect on heart rate of spontaneously hypertensive rats, 10 hr after peroral administration at 50 mg/kg; outline: as §1
Rattus norvegicus [4] = assay: Maximum percent decrease in heart rate of spontaneously hypertensive rats, 10 hr after peroral administration of 50 mg/kg of compound; outline: as §1
Rattus norvegicus [5] = assay: Effect on heart rate of spontaneously hypertensive rats, 24 hr after peroral administration of 10 mg/kg of compound; outline: as §1
Rattus norvegicus [6] = assay: Maximum percent decrease in heart rate of spontaneously hypertensive rats, 6 hours after peroral administration of 50 mg/kg of compound
Outline: (§2)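 Conscious male SHR (Kyoto-Wistar origin, 22-24 weeks, 250-350 g; mean BP >150 mmHg, pulse pressure >25 mmHg) with indwelling catheters, ~0.8 mL heparinized saline/day. Dosed by gavage as a 4% gum acacia suspension, 2 mL/kg, free-base doses, 3-4 rats per group. Heart rate was derived from the pulsatile pressure signal, sampled 3 min every 30 min, and 30-min means were compared with pretreatment values.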

Rattus norvegicus [7] = assay: Effect on heart rate of spontaneously hypertensive rats, 2 hr after peroral administration of 10 mg/kg of compound; outline: as §1
Rattus norvegicus [8] = assay: Effect on heart rate of spontaneously hypertensive rats, 10 hr after peroral administration of 10 mg/kg of compound; outline: as §1
Rattus norvegicus [9] = assay: Maximum percent decrease in heart rate of spontaneously hypertensive rats, 8 hours after peroral administration of 50 mg/kg of compound; outline: as §2
Rattus norvegicus [10] = assay: Effect on heart rate of spontaneously hypertensive rats, 18 hr after peroral administration of 50 mg/kg of compound; outline: as §1
Rattus norvegicus [11] = assay: Maximum percent decrease in heart rate of spontaneously hypertensive rats, 10 hours after peroral administration of 50 mg/kg of compound; outline: as §1
Rattus norvegicus [12] = assay: Blood pressure rating in spontaneously hypertensive rats, 10 hr after peroral administration of 50 mg/kg of compound
Outline: (§3)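 Conscious male SHR (Kyoto-Wistar origin, 22-24 weeks, 250-350 g) with indwelling catheters, given about 160 units heparin/day in saline. Only rats with mean blood pressure >150 mmHg and pulse pressure >25 mmHg were used, in groups of 3-4. Dosing was oral gavage at 2 mL/kg in 4% gum acacia suspension, as free base. Pressure was sampled 3 min of every 30 min, and 30-min means were compared with pretreatment values.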

Rattus norvegicus [13] = assay: Blood pressure rating in spontaneously hypertensive rats, 24 hr after peroral administration of 50 mg/kg of compound; outline: as §3
Rattus norvegicus [14] = assay: Blood pressure rating in spontaneously hypertensive rats, 2 hr after peroral administration of 50 mg/kg of compound; outline: as §3
Rattus norvegicus [15] = assay: Maximum percent decrease in heart rate of spontaneously hypertensive rats, 2 hours after peroral administration of 50 mg/kg of compound; outline: as §1
Rattus norvegicus [16] = assay: Maximum percent decrease in heart rate of spontaneously hypertensive rats, 4 hr after peroral administration of 50 mg/kg of compound; outline: as §1
Rattus norvegicus [17] = assay: Max effect on heart rate of spontaneously hypertensive rats, 3-5 hr after peroral administration of 10 mg/kg of compound; outline: as §1
Rattus norvegicus [18] = assay: Maximum percent decrease in heart rate of spontaneously hypertensive rats, 3 hours after peroral administration of 50 mg/kg of compound; outline: as §1
Rattus norvegicus [19] = assay: Maximum percent decrease in heart rate of spontaneously hypertensive rats, 5 hours after peroral administration of 50 mg/kg of compound; outline: as §2
Rattus norvegicus [20] = assay: Maximum percent decrease in heart rate of spontaneously hypertensive rats, 28 hours after peroral administration of 50 mg/kg of compound; outline: as §1
Rattus norvegicus [21] = assay: Effect on heart rate of spontaneously hypertensive rats,18hours after peroral administration of 50 mg/kg of compound; outline: as §1
Rattus norvegicus [22] = assay: Maximum effect on heart rate of spontaneously hypertensive rats, 3-5 hr after peroral administration of 10 mg/kg of compound; outline: as §1
Rattus norvegicus [23] = assay: Maximum effect on heart rate of spontaneously hypertensive rats, 18 hours after peroral administration of 10 mg/kg of compound; outline: as §1
Rattus norvegicus [24] = assay: Effect on heart rate of spontaneously hypertensive rats, 2 hr after peroral administration of 3 mg/kg of compound; outline: as §1
Rattus norvegicus [25] = assay: Effect on heart rate of spontaneously hypertensive rats, 24 hr after peroral administration of 3 mg/kg of compound; outline: as §1

Structure (SMILES) | Activity rating (Rattus norvegicus [1]) | Activity rating (Rattus norvegicus [2]) | Activity rating (Rattus norvegicus [3]) | further results
Cc1ncc2cc(-c3ccccc3C(F)(F)F)c(N)nc2n1 | 0 | 0 | 0 | 
Nc1nc2nc(CO)ncc2cc1-c1c(Cl)cccc1Cl | 1 | 0 | 1 | Decrease (Rattus norvegicus [4]): 17%
Cc1ncnc2nc(N)c(-c3c(Cl)cccc3Cl)cc12 |  | 2 | 2 | Activity rating (Rattus norvegicus [5]): 0; Decrease (Rattus norvegicus [6]): 26%; Activity rating (Rattus norvegicus [7]): 0; Activity rating (Rattus norvegicus [8]): 0
Nc1nc2nc(C(F)(F)F)ncc2cc1-c1c(Cl)cccc1Cl | 0 | 0 | 0 | 
Cc1ncc2cc(-c3ccc(Cl)cc3Cl)c(N)nc2n1 | 1 | 0 | 1 | Decrease (Rattus norvegicus [9]): 13%
Cc1ncc2cc(-c3cccc(Cl)c3Cl)c(N)nc2n1 | 0 | 0 | 0 | 
Cc1ncc2cc(-c3ccccc3I)c(N)nc2n1 | 0 | 0 | 0 | 
Cc1cccc(Cl)c1-c1cc2cncnc2nc1N |  | 1 | 2 | Activity rating (Rattus norvegicus [10]): 1; Decrease (Rattus norvegicus [11]): 21%
Cc1nc(N)c2cc(-c3c(Cl)cccc3Cl)c(N)nc2n1 | 0 | 0 | 0 | 
Nc1nc2ncncc2cc1-c1ccccc1 | 0 | 0 | 0 | 
CCOc1nc(C)nc2nc(N)c(-c3c(Cl)cccc3Cl)cc12 |  |  |  | Activity rating (Rattus norvegicus [12]): 0; Activity rating (Rattus norvegicus [13]): 0; Activity rating (Rattus norvegicus [14]): 0
Cc1ncc2cc(-c3ccc([N+](=O)[O-])cc3)c(N)nc2n1 |  |  |  | Activity rating (Rattus norvegicus [12]): 0; Activity rating (Rattus norvegicus [13]): 0; Activity rating (Rattus norvegicus [14]): 0
Cc1ccccc1-c1cc2cncnc2nc1N | 0 | 1 | 1 | Activity rating (Rattus norvegicus [5]): 0; Decrease (Rattus norvegicus [15]): 18%; Activity rating (Rattus norvegicus [7]): 0; Activity rating (Rattus norvegicus [8]): 0
Cc1ncc2cc(-c3ccccc3Br)c(N)nc2n1 | 0 | 1 | 1 | Decrease (Rattus norvegicus [16]): 19%; Activity rating (Rattus norvegicus [17]): 0
Cc1ncc2cc(-c3cccnc3)c(N)nc2n1 | 0 | 0 | 0 | 
Nc1nc2ncncc2cc1-c1ccccc1I | 1 | 0 | 0 | Decrease (Rattus norvegicus [9]): 11%
Cc1ncc2cc(-c3ccc(Cl)cc3)c(N)nc2n1 | 0 | 0 | 0 | 
Cc1ncc2cc(-c3ccccc3)c(N)nc2n1 | 0 | 0 | 0 | 
CCc1ncc2cc(-c3c(Cl)cccc3Cl)c(N)nc2n1 | 0 | 0 | 1 | Decrease (Rattus norvegicus [6]): 15%
Cc1ccccc1-c1cc2cnc(C3CC3)nc2nc1N |  |  |  | Activity rating (Rattus norvegicus [12]): 0; Activity rating (Rattus norvegicus [13]): 0; Activity rating (Rattus norvegicus [14]): 0
COCc1ncc2cc(-c3c(Cl)cccc3Cl)c(N)nc2n1 |  |  |  | Activity rating (Rattus norvegicus [12]): 1; Decrease (Rattus norvegicus [18]): 14%; Activity rating (Rattus norvegicus [13]): 1; Activity rating (Rattus norvegicus [14]): 1
Cc1ncc2cc(-c3ccccc3F)c(N)nc2n1 | 0 | 0 | 0 | 
CCc1ncc2cc(-c3ccccc3C)c(N)nc2n1 | 0 | 0 | 0 | 
Cc1ncc2cc(-c3c(C)cccc3Cl)c(N)nc2n1 |  | 1 | 2 | Activity rating (Rattus norvegicus [10]): 2; Activity rating (Rattus norvegicus [7]): 2; Decrease (Rattus norvegicus [19]): 30%; Activity rating (Rattus norvegicus [8]): 2

Structure (SMILES) | Activity rating (Rattus norvegicus [1]) | Activity rating (Rattus norvegicus [2]) | Activity rating (Rattus norvegicus [3]) | further results
Cc1nc(C)c2cc(-c3ccccc3C)c(N)nc2n1 | 0 | 0 | 0 | Decrease (Rattus norvegicus [9]): 11%
Cc1cccc(-c2cc3cncnc3nc2N)c1C | 0 | 0 | 0 | 
CCc1ncc2cc(-c3ccccc3Cl)c(N)nc2n1 | 0 | 0 | 0 | 
Cc1ncc2cc(-c3ccc(Cl)c(Cl)c3)c(N)nc2n1 |  | 0 | 0 | 
Cc1ncc2cc(-c3c(C)cccc3Br)c(N)nc2n1 | 0 | 0 | 1 | Decrease (Rattus norvegicus [19]): 18%
Cc1nc(C)c2cc(-c3c(Cl)cccc3Cl)c(N)nc2n1 |  | 2 | 3 | Activity rating (Rattus norvegicus [10]): 2; Decrease (Rattus norvegicus [6]): 32%
Nc1nc2nc(/C=C/c3ccccc3)ncc2cc1-c1c(Cl)cccc1Cl |  |  |  | Activity rating (Rattus norvegicus [12]): 1; Decrease (Rattus norvegicus [6]): 13%; Activity rating (Rattus norvegicus [13]): 0; Activity rating (Rattus norvegicus [14]): 0
Nc1nc2nc(C3CC3)ncc2cc1-c1c(Cl)cccc1Cl |  |  |  | Activity rating (Rattus norvegicus [12]): 0; Activity rating (Rattus norvegicus [13]): 0; Activity rating (Rattus norvegicus [14]): 0
Cc1ncc2cc(-c3cccc(Br)c3C)c(N)nc2n1 | 0 | 0 | 0 | 
Cc1ncc2cc(-c3ccco3)c(N)nc2n1 |  |  |  | Activity rating (Rattus norvegicus [12]): 0; Activity rating (Rattus norvegicus [13]): 0; Activity rating (Rattus norvegicus [14]): 0
Nc1nc2nc(C3CC3)ncc2cc1-c1ccccc1Br |  |  |  | Activity rating (Rattus norvegicus [12]): 0; Activity rating (Rattus norvegicus [13]): 0; Activity rating (Rattus norvegicus [14]): 0
Nc1nc2ncncc2cc1-c1cccnc1 | 0 | 0 | 0 | 
CCc1ccccc1-c1cc2cncnc2nc1N | 0 | 3 | 0 | Decrease (Rattus norvegicus [15]): 33%
CCc1ccccc1-c1cc2cnc(C)nc2nc1N | 0 | 0 | 0 | 
Cc1cc(C)c(-c2cc3cnc(C)nc3nc2N)c(C)c1 | 0 | 1 | 0 | Decrease (Rattus norvegicus [15]): 18%
Cc1cccc(C)c1-c1cc2cncnc2nc1N |  | 1 | 0 | Decrease (Rattus norvegicus [18]): 12%
Nc1nc2ncncc2cc1-c1ccccc1C(F)(F)F | 0 | 0 | 0 | 
Nc1nc2ncncc2cc1-c1c(Cl)cccc1Br |  | 1 | 2 | Activity rating (Rattus norvegicus [5]): 1; Decrease (Rattus norvegicus [20]): 28%; Activity rating (Rattus norvegicus [21]): 1; Activity rating (Rattus norvegicus [7]): 1; Activity rating (Rattus norvegicus [8]): 1
Nc1nc2ncncc2cc1-c1ccccc1Br |  | 0 | 1 | Activity rating (Rattus norvegicus [10]): 1; Decrease (Rattus norvegicus [19]): 16%; Activity rating (Rattus norvegicus [17]): 0
Cc1ncc2cc(-c3c(Cl)cccc3Br)c(N)nc2n1 | 2 | 2 | 2 | Activity rating (Rattus norvegicus [22]): 1; Activity rating (Rattus norvegicus [23]): 0; Decrease (Rattus norvegicus [19]): 26%
Cc1ncc2cc(-c3cccc(C)c3C)c(N)nc2n1 | 0 | 0 | 0 | 
Cc1ncc2cc(-c3c(C)cccc3C)c(N)nc2n1 | 0 | 0 | 0 | 
Clc1cccc(Cl)c1NC1=NCCN1 [CLONIDINE] |  |  |  | Activity rating (Rattus norvegicus [24]): 0; Activity rating (Rattus norvegicus [25]): 2
